The nature of data set [1]: Inhibition of Escherichia coli dUTPase.
Data set [2] is described as follows: Potentiation of antiproliferative activity of FdUrd against human HeLaS3 cells assessed as compound concentration causing 50% reduction in 1 uM FdUrd T/C value after 24 hrs by crystal violet assay. It counts as functional, cell-based, HeLa S3. As to conditions: for pEC50: Homo sapiens, HeLa S3, 24 h, read-out: EC50; for EC50: hela s3; call rule not given here. In outline:
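HeLa S3 cells seeded at 1500 cells/well and pre-incubated 24 h. Compound (1–100 μM) or DMSO added together with FdUrd (1 μM) for 24 h. Thymidine (30 μM) then added for a further 48 h. Crystal violet read-out at OD540. EC50 is the concentration that halves the FdUrd T/C (%), taken from the curve. Mean of three independent assays ± SD.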

The nature of data set [3]: Antiproliferative activity against human HeLaS3 cells at 30 uM after 72 hrs by crystal violet assay. It counts as functional, HeLa S3. In outline: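 HeLa S3 cells grown in RPMI1640 with 10% FBS, seeded at 1500 cells/well and left 24 h at 37 °C, 5% CO2. Compound (1–100 μM) or DMSO vehicle added, then 72 h incubation. Growth read by crystal violet staining, OD540. […] Average of three independent assays.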

Data set [4] concerns the target T1, Deoxyuridine 5'-triphosphate nucleotidohydrolase, mitochondrial (Homo sapiens, UniProt P33316).
T1 sequence (P33316 whole entry): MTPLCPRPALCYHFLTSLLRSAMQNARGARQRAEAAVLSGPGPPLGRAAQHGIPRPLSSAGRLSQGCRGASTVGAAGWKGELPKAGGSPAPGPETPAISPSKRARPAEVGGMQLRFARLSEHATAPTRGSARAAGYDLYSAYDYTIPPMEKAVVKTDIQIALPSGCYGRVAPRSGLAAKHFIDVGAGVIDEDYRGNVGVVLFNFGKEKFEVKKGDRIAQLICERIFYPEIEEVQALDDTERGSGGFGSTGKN
In words: Inhibition of human dUTPase assessed as production of [5-3H]dUMP from [5-3H]dUTP after 15 mins measured by HPLC analysis.

Data set [5] deals with MX1. The experiment in a line: Antitumor activity against human MX1 cells xenografted in Balb/c-A JcL-nu mouse assessed as tumor volume at 300 mg/kg/day, po for 14 days measured on day 15 (reference value: 2048 +/- 693.7 mm3). In kind it is functional. In outline:
(§1)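 Five-week-old Balb/cA JcL-nu mice given sc MX-1 tumor fragments (~2 mm) by trocar. Treatment for 14 days: 5-FU 15 mg/kg/day by osmotic-pump continuous infusion, and/or oral compound. Vehicle was 2.5% DMA, 2.5% Tween 80, 10% Cremophor, 0.5% HPMC. Tumor size and body weight measured twice weekly. TV = length × width² × 0.5. RTV = TV day 15/day 0. IR = (1 − treated/control mean RTV) × 100.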
A general note: A xenograft is tissue or cells of one species grown in another, often human tumour cells in immunodeficient mice.

Data set [6] is described as follows: Half life in Balb/c-A mouse at 50 mg/kg, po in a solution containing 2.5% DMA, 2.5% Tween 80 and 10% cremophor EL. It counts as ADME, organism-based. Further details: dose 50 mg/kg, route oral. The following applies: in vivo. In outline: (§2)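 Male Balb/c-A mice aged 6–9 weeks (n = 2), single oral dose; plasma drug levels measured by UPLC.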
Data set [7] in a line: AUCt in Balb/c-A mouse at 50 mg/kg, po in a solution containing 2.5% DMA, 2.5% Tween 80 and 10% cremophor EL. More on the design: dose 50 mg/kg, route oral. It counts as ADME, organism-based. The following applies: plasma. In outline:
as §2

For data set [8], the system named is MX1. In words: Antitumor activity against human MX1 cells xenografted in Balb/c-A JcL-nu mouse assessed as tumor growth inhibition at 300 mg/kg/day, po for 14 days measured on day 15 relative to control. In kind it is functional. As to conditions: read-out: GI. The gist of the method:
as §1

Another data set relates to Mus musculus. In words: Toxicity in Balb/c-A JcL-nu mouse bearing human MX1 cells assessed as decrease in body weight at 300 mg/kg/day, po administered for 15 days and co-treated with 5-Fu. Further details: route oral. It counts as organism-based. The following applies: in vivo, 336 h, in the assay text read “for 14 days” for “for 15 days”. In outline: as §1
Data set [9] deals with MX1. The experiment in a line: Potentiation of antitumor activity of 5-Fu against human MX1 cells xenografted in Balb/c-A JcL-nu mouse assessed as decrease in tumor volume at 300 mg/kg/day, po for 14 days measured on day 15 relative to control (reference value: 11.4 +/- 3.74). In kind it is functional. In outline: as §1
Data set [10] can be described thus: Antiproliferative activity against human HeLaS3 cells after 72 hrs by crystal violet assay. The following applies: HeLa S3, 72 h.
Data set [11] can be described thus: Cmax in Balb/c-A mouse at 50 mg/kg, po in a solution containing 2.5% DMA, 2.5% Tween 80 and 10% cremophor EL. More on the design: dose 50 mg/kg, route oral. It counts as ADME, organism-based. The following applies: in vivo. The gist of the method:
as §2

Data set [12] deals with MX1. In words: Potentiation of antitumor activity of 5-Fu against human MX1 cells xenografted in Balb/c-A JcL-nu mouse assessed as tumor volume at 300 mg/kg/day, po for 14 days measured on day 15 (reference value: 2048 +/- 693.7 mm3). In kind it is functional. In outline: as §1
Data set [13] in a line: Tmax in Balb/c-A mouse at 50 mg/kg, po in a solution containing 2.5% DMA, 2.5% Tween 80 and 10% cremophor EL. The following applies: in vivo. Further details: dose 50 mg/kg, route oral. In kind it is ADME, organism-based. In outline: as §2
Data set [14] deals with MX1. In words: Potentiation of antitumor activity of 5-Fu against human MX1 cells xenografted in Balb/c-A JcL-nu mouse assessed as tumor growth inhibition at 300 mg/kg/day, po for 14 days measured on day 15 relative to control. The following applies: read-out: GI. It counts as functional. In outline: as §1
For data set [15], the system named is MX1. The experiment in a line: Antitumor activity against human MX1 cells xenografted in Balb/c-A JcL-nu mouse assessed as decrease in tumor volume at 300 mg/kg/day, po for 14 days measured on day 15 relative to control (reference value: 11.4 +/- 3.74). It counts as functional. In outline:
as §1

The test system of data set [16] is MX1. The experiment in a line: Antitumor activity against human MX1 cells xenografted in Balb/c-A JcL-nu mouse assessed as tumor growth inhibition at 15 mg/kg/day by continuous infusion for 14 days measured on day 15 relative to control. In kind it is functional. The following applies: read-out: GI.
Data set [17] has as its system MX1. The experiment in a line: Antitumor activity against human MX1 cells xenografted in Balb/c-A JcL-nu mouse assessed as tumor volume at 15 mg/kg/day by continuous infusion for 14 days measured on day 15 (reference value: 2048 +/- 693.7 mm3). It counts as functional. The gist of the method: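 Five-week-old Balb/cA JcL-nu mice with MX-1 human breast carcinoma fragments (~2 mm) implanted sc by trocar, tumour maintained by sc serial transplantation. 5-FU given by continuous infusion via osmotic pump for 14 days; vehicle 2.5% DMA, 2.5% Tween 80, 10% Cremophor, 0.5% HPMC. Tumour size measured twice weekly; TV = length × width² × 0.5, read on day 15.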

The subject of data set [18] is MX1. In words: Antitumor activity against human MX1 cells xenografted in Balb/c-A JcL-nu mouse assessed as tumor volume at 15 mg/kg/day by continuous infusion for 14 days measured on day 15 relative to control (reference value: 11.4 +/- 3.74). It counts as functional.

Each structure is given as a SMILES string. pEC50, pIC50, pKi: −log10 of the molar value.

The values that follow come from ChEMBL document CHEMBL2057196, “Discovery of a novel class of potent human deoxyuridine triphosphatase inhibitors remarkably enhancing the antitumor activity of thymidylate synthase inhibitors” (J Med Chem, 2012).

Usually pKi stands for the negative decadic logarithm of the Ki, by convention in mol/L. For orientation: pEC50 means the negative decadic logarithm of the EC50, by convention in mol/L. Usually T/C stands for the result in the treated group divided by that in the control group, in per cent. The pIC50 is the negative decadic logarithm of the IC50, by convention in mol/L. In general, half-life refers to the time in which the quantity being followed falls by half. Read a high half-life as slow loss. For orientation: AUC(0-t) means exposure summed from dosing to a finite time, without extrapolation to infinity. Higher therefore signals high exposure. The term Cmax denotes the maximum level reached in the sampled fluid or tissue. Usually Tmax stands for the time from dosing to the highest level.

`O=c1ccn([C@H]2C[C@H](O)[C@@H](COP(=O)(O)NP(=O)(O)OP(=O)(O)O)O2)c(=O)[nH]1` showed a negative-log Ki (pKi) in data set [1] of 5.30.
Regarding `CC(C)(CCCOCn1ccc(=O)[nH]c1=O)NS(=O)(=O)c1ccccc1`, in data set [2], the pEC50 was 5.29 and the EC50 entry is given as “Dose-dependent effect”. The T/C in data set [3] is on record as 96%.
`O=c1ccn([C@H]2C[C@H](O)[C@@H](COP(=O)(O)CP(=O)(O)OP(=O)(O)OCc3ccccc3)O2)c(=O)[nH]1` showed a pKi in data set [1] of 6.52.
With `O=c1ccn(COCCOS(=O)(=O)NS(=O)(=O)c2ccccc2)c(=O)[nH]1`, in [2], the EC50 entry was “Not Active”. Also, the pIC50 in [4] is 5.51.
Take `COc1cc(C)ccc1S(=O)(=O)NC(C)(C)CCCOCn1ccc(=O)[nH]c1=O`: the pEC50 in data set [2] was 4.85. Besides, the negative logarithm of the IC50 (pIC50) in [4] was 4.71.
As to `COc1cccc(S(=O)(=O)NC(C)(C)CCCOCn2ccc(=O)[nH]c2=O)c1`, in data set [2], the pEC50 was 5.96. Besides, the negative-log IC50 (pIC50) in data set [4] was 5.92.
As to `COc1ccc(S(=O)(=O)NC(C)(C)CCCOCn2ccc(=O)[nH]c2=O)cc1`, the pEC50 in data set [2] is 4.83. Moreover, the negative-log IC50 (pIC50) in data set [4] was 4.74.
As to `CC(C)(CCCOCn1ccc(=O)[nH]c1=O)NS(=O)(=O)c1ccccc1Cl`, the negative-log EC50 (pEC50) in data set [2] was 5.10. The pIC50 in [4] was 5.03.
In the case of `CC(C)(CCCOCn1ccc(=O)[nH]c1=O)NS(=O)(=O)c1cccc(Cl)c1`, the negative logarithm of the EC50 (pEC50) in data set [2] was 5.40. Besides, the pIC50 in data set [4] was 5.35.
The like results for `CC(C)(CCCOCn1ccc(=O)[nH]c1=O)NS(=O)(=O)c1ccc(Cl)cc1` were, in that order, 5.30 and 5.24.
Regarding `CC(C)(CCCOCn1ccc(=O)[nH]c1=O)NS(=O)(=O)c1cccc(OCC2CC2)c1`, in data set [2], the pEC50 was 6.74. Besides, the negative logarithm of the IC50 (pIC50) in data set [4] is 7.46.
Turning to `CC(C)(NS(=O)(=O)CCCOCn1ccc(=O)[nH]c1=O)c1cccc(OCC2CC2)c1`, in [2], the negative-log EC50 (pEC50) is 6.35. Further, the negative-log IC50 (pIC50) in [4] was 6.47.
`C[C@@H](NS(=O)(=O)CCCOCn1ccc(=O)[nH]c1=O)c1cccc(OCC2CC2)c1`: the pEC50 in data set [2] is 7.18. The negative logarithm of the IC50 (pIC50) in [4] was 7.40.
For the molecule `C[C@H](NS(=O)(=O)CCCOCn1ccc(=O)[nH]c1=O)c1cccc(OCC2CC2)c1`, in data set [2], the pEC50 is 5.38. In [4], the negative-log IC50 (pIC50) is 5.60.
As to `C[C@@H](NS(=O)(=O)CCCOCn1ccc(=O)[nH]c1=O)c1ccc(F)c(OCC2CC2)c1`, the Activity is 2698 mm3 in the data set with MX1 [5], “Non-toxic” in the data set on Mus musculus and 299.7 mm3 in the data set with MX1 [12]. The half-life in data set [6] was 84 min. In addition, the AUC(0-t) in data set [7] amounted to 24.9 µM·h. Also, the inhibition in vivo at 300 mg/kg/day is -30.9% in the data set with MX1 [8] and 83% in the data set on MX1 [14]. In addition, the pEC50 in [2] is 7.12. Moreover, the values for the Ratio with MX1 [9] and in the data set with MX1 [15] were 1.94 and 14.9, respectively. Moreover, the pIC50 was 4.55 in data set [10] and 7.68 in data set [4]. For the same molecule, the maximum concentration (Cmax) in data set [11] is 15.1 µM. Further, the Tmax in data set [13] worked out at 30 min.
As to `CC(C)(C)[Si](C)(C)OCCOCn1ccc(=O)[nH]c1=O`, the pIC50 in data set [4] was 4.00.
Same read-out and setting: next, `O=c1ccn(COCCOC(c2ccccc2)(c2ccccc2)c2ccccc2)c(=O)[nH]1`: below 4.00.
Regarding `CC(NS(=O)(=O)CCCOCn1ccc(=O)[nH]c1=O)c1cccc(OCC2CC2)c1` (racemic), in data set [2], the pEC50 is 6.85. Moreover, the pIC50 in data set [4] was 7.21.
Regarding `O=c1[nH]cc(F)c(=O)[nH]1` [FLUOROURACIL], the inhibition in vivo at 15 mg/kg/day with MX1 [16] came out at 20%. Further, in the data set on MX1 [17], the Activity was 1645 mm3. In the data set with MX1 [18], the Ratio is 9.13.
